Data on 44 molecules can be found in ChEMBL document CHEMBL1138512, “A class of 2,4-bisanilinopyrimidine Aurora A inhibitors with unusually high selectivity against Aurora B” (J Med Chem, 2009).

Each structure is given as a SMILES string.

One test has as its target T1, Aurora kinase A (Homo sapiens, UniProt O14965).
T1 sequence (O14965 whole entry): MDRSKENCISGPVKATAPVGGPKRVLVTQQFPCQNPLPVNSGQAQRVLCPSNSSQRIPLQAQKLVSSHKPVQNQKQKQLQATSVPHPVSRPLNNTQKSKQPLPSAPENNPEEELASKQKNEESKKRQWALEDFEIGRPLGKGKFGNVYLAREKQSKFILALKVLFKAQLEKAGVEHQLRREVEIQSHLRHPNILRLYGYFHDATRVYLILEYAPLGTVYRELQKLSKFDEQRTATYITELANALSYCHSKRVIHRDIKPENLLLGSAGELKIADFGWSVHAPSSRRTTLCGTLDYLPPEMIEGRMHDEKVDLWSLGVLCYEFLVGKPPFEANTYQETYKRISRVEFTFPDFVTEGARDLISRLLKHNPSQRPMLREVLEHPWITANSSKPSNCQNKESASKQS
Description: Inhibition of N-terminal flag-tagged Aurora A expressed in Escherichia coli BL21-DE3 by ELISA.

The next test concerns HT-29. Description: Antiproliferative activity against human HT-29 cells after 4 days by celltiter assay. It is filed as functional, cell-based. Conditions: HT-29, 96 h.
In a further test the test system is HCT-116. The experiment in a line: Antiproliferative activity against human HCT116 cells after 4 days by celltiter assay. In kind it is functional, cell-based. To be noted: HCT-116, 96 h.
In test [1] the target is T2, Aurora kinase B (Homo sapiens, UniProt Q96GD4). The experiment in a line: Inhibition of Aurora B in human HCT116 cells assessed as complete loss of phospho-histone H3 staining by immunofluorescence assay.
Test [2] deals with T2, Aurora kinase B. The experiment in a line: Inhibition of Aurora B in human HT29 cells assessed as complete loss of phospho-histone H3 staining by immunofluorescence assay. It is filed as cell-based, HT-29. In short, it runs like this: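 Immunofluorescence for phospho-S10 histone H3 in HCT116 or HT29 cells, scored visually. Value taken as the lowest inhibitor concentration giving complete loss of staining, so it lies above the IC50. Units µM.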

Test [3] addresses T2, Aurora kinase B. Description: Inhibition of N-terminal flag-tagged Aurora B expressed in Escherichia coli BL21-DE3 by ELISA.

T2 sequence (Q96GD4 whole entry): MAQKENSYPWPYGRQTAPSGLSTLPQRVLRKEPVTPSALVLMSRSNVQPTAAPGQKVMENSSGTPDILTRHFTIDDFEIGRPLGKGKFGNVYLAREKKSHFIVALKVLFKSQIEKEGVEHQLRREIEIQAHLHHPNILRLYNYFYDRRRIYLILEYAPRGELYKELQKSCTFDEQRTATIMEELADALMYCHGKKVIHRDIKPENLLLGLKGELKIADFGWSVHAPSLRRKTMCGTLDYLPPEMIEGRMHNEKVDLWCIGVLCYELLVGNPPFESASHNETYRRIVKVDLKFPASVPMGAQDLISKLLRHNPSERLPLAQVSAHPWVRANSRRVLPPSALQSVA

In turn, `O=C(Nc1cccc(F)c1)c1ccc(Nc2nc(Nc3ccc(O)cc3)ncc2F)cc1` displayed an IC50 against Aurora kinase A of 59 nM.

`COc1ccc(Nc2ncc(F)c(Nc3ccc(OC)cc3)n2)cc1` returned an IC50 on Aurora kinase A of 130 nM.

For the molecule `CC(C)NC(=O)c1ccc(Nc2nc(Nc3ccc(O)cc3)ncc2F)cc1`, the IC50 against Aurora kinase A came to 51 nM.

Turning to `COc1ccc(NC(=O)c2ccc(Nc3nc(Nc4ccc(O)cc4)ncc3F)cc2)cc1`, the IC50 at Aurora kinase A came out at 14 nM.

As to `Cc1ccccc1Nc1nc(Nc2ccc(O)cc2)ncc1F`, the half-maximal inhibitory concentration (IC50) against Aurora kinase A amounted to 67 nM.

`COc1ccccc1NC(=O)c1ccc(Nc2nc(Nc3ccc(O)cc3)ncc2F)cc1` displayed an IC50 against Aurora kinase A of 78 nM.

`O=C(Nc1ccc(Cl)cc1)c1ccc(Nc2nc(Nc3ccc(O)cc3)ncc2F)cc1` had an IC50 at Aurora kinase A of 64 nM.

In turn, `O=C(Nc1cccc(O)c1)c1ccc(Nc2nc(Nc3ccc(O)cc3)ncc2F)cc1` displayed an IC50 on Aurora kinase A of 19 nM.

In the case of `O=C(Nc1ccccc1O)c1ccc(Nc2nc(Nc3ccc(O)cc3)ncc2F)cc1`, at Aurora kinase A, the IC50 amounted to 28 nM.

In turn, `O=C(Nc1ccccc1)c1ccc(Nc2nc(Nc3ccc(O)cc3)ncc2F)cc1` came in with an IC50 against Aurora kinase A of 19 nM.

The molecule `O=C(Nc1ccc(Nc2nc(Nc3ccc(O)cc3)ncc2F)cc1)c1ccccc1` came in with an IC50 against Aurora kinase A of 18 nM.

Take `CCCNC(=O)c1ccc(Nc2nc(Nc3ccc(O)cc3)ncc2F)cc1`: it took 49 nM to reach half-maximal inhibition on Aurora kinase A (IC50).

On to `COc1cccc(NC(=O)c2ccc(Nc3nc(Nc4ccc(O)cc4)ncc3F)cc2)c1`, for which, on Aurora kinase A, the IC50 was 36 nM.

Regarding `O=C(O)c1ccc(Nc2ncc3c(n2)-c2ccc(Cl)cc2C(c2c(F)cccc2F)=NC3)cc1` [MLN-8054], the IC50 worked out at 150 nM in the test with HT-29 and 100 nM in the test on HCT-116.

As to `Oc1ccc(Nc2ncc(F)c(Nc3ccc(O)cc3)n2)cc1`, the midpoint of inhibition against Aurora kinase A, the IC50, lay at 30 nM.

On Aurora kinase A, `Oc1ccc(Nc2ncc(C(F)(F)F)c(Nc3ccc(O)cc3)n2)cc1` came in with an IC50 of 14 nM.

On to `CN(C)C(=O)c1ccc(Nc2nc(Nc3ccc(O)cc3)ncc2F)cc1`, for which the IC50 at Aurora kinase A was found to be 640 nM.

`O=C(Nc1cccc(Cl)c1)c1ccc(Nc2nc(Nc3ccc(O)cc3)ncc2F)cc1`: the midpoint of inhibition against Aurora kinase A, the IC50, lay at 140 nM.

As to `Cc1cc(Nc2ccc(O)cc2)nc(Nc2ccc(O)cc2)n1`, the IC50 on Aurora kinase A was over 17000 nM.

Regarding `O=C(NC1CC1)c1ccc(Nc2nc(Nc3ccc(O)cc3)ncc2F)cc1`, the IC50 at Aurora kinase B [1] is over 25000 nM; on Aurora kinase B [2], over 30000 nM; on Aurora kinase B [3] it was 3800 nM; in the test on HT-29, 27000 nM; on Aurora kinase A, 54 nM; with HCT-116, 2000 nM.

On to `Cc1ccc(NC(=O)c2ccc(Nc3nc(Nc4ccc(O)cc4)ncc3F)cc2)cc1`, for which the IC50 against Aurora kinase A is 180 nM.

With `Oc1ccc(Nc2cc(Cl)nc(Nc3ccc(O)cc3)n2)cc1`, the IC50 at Aurora kinase A was over 17000 nM.

At Aurora kinase A, `COc1ccc(Nc2nc(Nc3ccc(O)cc3)ncc2F)cc1` came in with an IC50 of 78 nM.

Consider `Fc1ccc(Nc2ncc(F)c(Nc3ccc(F)cc3)n2)cc1`, for which half-maximal inhibition against Aurora kinase A (IC50) was put at 200 nM.

In turn, `O=C(Nc1ccc(Nc2nc(Nc3ccc(O)cc3)ncc2F)cc1)c1ccccc1F` yielded an IC50 on Aurora kinase A of 14 nM.

At Aurora kinase A, `Cc1cccc(NC(=O)c2ccc(Nc3nc(Nc4ccc(O)cc4)ncc3F)cc2)c1` yielded an IC50 of 50 nM.

In turn, `Oc1ccc(Nc2ccnc(Nc3ccc(O)cc3)n2)cc1` registered an IC50 at Aurora kinase A of 490 nM.

Molecule `Cc1ccc(Nc2nc(Nc3ccc(O)cc3)ncc2F)cc1` had an IC50 at Aurora kinase A of 75 nM.

In turn, `CCc1cnc(Nc2ccc(O)cc2)nc1Nc1ccc(O)cc1` gave an IC50 against Aurora kinase A of 150 nM.

Take `N#Cc1cnc(Nc2ccc(O)cc2)nc1Nc1ccc(O)cc1`: on Aurora kinase A, the IC50 was found to be 23 nM.

`O=C(Nc1ccccc1F)c1ccc(Nc2nc(Nc3ccc(O)cc3)ncc2F)cc1` gave an IC50 on Aurora kinase A of 9 nM.

The molecule `O=C(Nc1ccc(O)cc1)c1ccc(Nc2nc(Nc3ccc(O)cc3)ncc2F)cc1` gave an IC50 on Aurora kinase A of 13 nM.

Turning to `Oc1ccc(Nc2ncc(Cl)c(Nc3ccc(O)cc3)n2)cc1`, the IC50 at Aurora kinase A is 8 nM.

For the molecule `Cc1cnc(Nc2ccc(O)cc2)nc1Nc1ccc(O)cc1`, the midpoint of inhibition on Aurora kinase A, the IC50, lay at 34 nM.

Turning to `CCCc1cnc(Nc2ccc(O)cc2)nc1Nc1ccc(O)cc1`, the midpoint of inhibition on Aurora kinase A, the IC50, lay at 11000 nM.

Molecule `Cc1cccc(Nc2ncc(F)c(Nc3cccc(C)c3)n2)c1` had an IC50 at Aurora kinase A of 680 nM.

For `Cc1nc(Nc2ccc(O)cc2)nc(Nc2ccc(O)cc2)c1C`, on Aurora kinase A, the IC50 is over 17000 nM.

On to `NC(=O)c1ccc(Nc2nc(Nc3ccc(O)cc3)ncc2F)cc1`, for which, at Aurora kinase A, half-maximal inhibition (IC50) was put at 160 nM.

`O=C(Nc1ccc(F)cc1)c1ccc(Nc2nc(Nc3ccc(O)cc3)ncc2F)cc1` had an IC50 on Aurora kinase A of 25 nM.

With `O=C(Nc1ccc(Nc2nc(Nc3ccc(O)cc3)ncc2F)cc1)c1ccccc1Cl`, the IC50 is over 12000 nM on Aurora kinase B [1]; over 30000 nM at Aurora kinase B [2]; 1400 nM at Aurora kinase B [3]; 7200 nM with HT-29; 850 nM in the test on HCT-116.

Molecule `COc1ccccc1Nc1nc(Nc2ccc(O)cc2)ncc1F` registered an IC50 at Aurora kinase A of 20 nM.

In the case of `Cc1cccc(Nc2nc(Nc3ccc(O)cc3)ncc2F)c1`, inhibition against Aurora kinase A was half-maximal at 180 nM (IC50).

The molecule `Cc1ccccc1NC(=O)c1ccc(Nc2nc(Nc3ccc(O)cc3)ncc2F)cc1` had an IC50 at Aurora kinase A of 20 nM.

With `COc1cccc(Nc2nc(Nc3ccc(O)cc3)ncc2F)c1`, at Aurora kinase A, it took 260 nM to reach half-maximal inhibition (IC50).
